Laboratory results as given in ChEMBL document CHEMBL1122153, “Novel dimeric derivatives of leucomycins and tylosin, sixteen-membered macrolides” (1982).
In brackets after ≈: the same amount, converted by molar mass.

Key:
Format in all cases: functional
[1] = system: Bacillus subtilis; assay: Minimum inhibitory concentration (MIC) required to inhibit the growth of Bacillus subtilis PCI 219 by using nutrient agar as growth medium
[2] = system: Escherichia coli; assay: Minimum inhibitory concentration (MIC) required to inhibit the growth of Escherichia coli NIHJ using nutrient agar as growth medium
[3] = system: Staphylococcus aureus; assay: Minimum inhibitory concentration (MIC) required to inhibit the growth of Staphylococcus aureus FDA 209P by using nutrient agar as growth medium
[4] = system: Klebsiella pneumoniae; assay: Minimum inhibitory concentration (MIC) required to inhibit the growth of Klebsiella pneumoniae PCI 602 using nutrient agar as growth medium
[5] = system: Micrococcus luteus; assay: Minimum inhibitory concentration (MIC) required to inhibit the growth of Sarcina lutea PCI 1001 by using nutrient agar as growth medium
[6] = system: Escherichia coli; assay: Inhibition of 10,11,12,13-[3H]tetrahydroleucomycin A3 binding to Escherichia coli Ribosome; details: read-out: ID50
Procedure, shortened: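 Competition binding of [3H]tetrahydroleucomycin A3 to E. coli ribosomes. ID50 is the concentration of test agent giving 50% inhibition of radioligand binding.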

MIC [1]	MIC [2]	MIC [3]	MIC [4]	MIC [5]	IC50 [6]	SMILES
25 µg/mL (≈ 16.4 µM)	50 µg/mL (≈ 32.7 µM)	3.12 µg/mL (≈ 2.04 µM)	100 µg/mL (≈ 65.4 µM)	0.78 µg/mL (≈ 0.51 µM)		CC[C@@H]1OC(=O)C[C@H](O)[C@@H](C)[C@H](OC2OC(C)C(O)C(N(C)C)C2O)[C@H](CCNCC[C@H]2C[C@@H](C)C(=O)/C=C/C(C)=C/C(COC3OC(C)C(O)C(OC)C3OC)[C@@H](CC)OC(=O)C[C@@H](O)[C@H](C)[C@H]2OC2OC(C)C(O)C(N(C)C)C2O)C[C@H](C)C(=O)/C=C/C(C)=C/C1COC1OC(C)C(O)C(OC)C1OC (some centres undefined)
0.2 µg/mL (≈ 0.259 µM)	25 µg/mL (≈ 32.4 µM)	< 0.1 µg/mL	25 µg/mL (≈ 32.4 µM)	< 0.1 µg/mL	0.0012 µg/mL (≈ 0.00155 µM)	CCCC(=O)OC1C(C)OC(OC2C(C)OC(O[C@H]3[C@@H](CC=O)C[C@@H](C)[C@@H](O)/C=C/C=C/C[C@@H](C)OC(=O)C[C@@H](O)[C@@H]3OC)C(O)C2N(C)C)CC1(C)O (some centres undefined)
50 µg/mL (≈ 60.3 µM)	> 100 µg/mL	> 100 µg/mL	> 100 µg/mL	> 100 µg/mL		CO[C@@H]1[C@@H](OC2OC(C)C(OC3CC(C)(O)C(OC(=O)CC(C)C)C(C)O3)C(N(C)C)C2O)[C@@H](CCN)C[C@@H](C)[C@@H](O)/C=C/C=C/C[C@@H](C)OC(=O)C[C@H]1OC(C)=O (some centres undefined)
6.25 µg/mL (≈ 3.81 µM)	> 100 µg/mL	100 µg/mL (≈ 60.9 µM)	> 100 µg/mL	25 µg/mL (≈ 15.2 µM)	0.1 µg/mL (≈ 0.0609 µM)	CO[C@@H]1[C@@H](OC2OC(C)C(OC3CC(C)(O)C(OC(=O)CC(C)C)C(C)O3)C(N(C)C)C2O)[C@@H](CCNCC[C@@H]2C[C@H](C)[C@H](O)/C=C/C=C/C[C@H](C)OC(=O)C[C@H](OC(C)=O)[C@@H](OC)[C@@H]2OC2OC(C)C(OC3CC(C)(O)C(OC(=O)CC(C)C)C(C)O3)C(N(C)C)C2O)C[C@@H](C)[C@@H](O)/C=C/C=C/C[C@@H](C)OC(=O)C[C@H]1OC(C)=O (some centres undefined)
> 100 µg/mL	> 100 µg/mL	> 100 µg/mL	> 100 µg/mL	25 µg/mL (≈ 32.3 µM)		CCCC(=O)OC1C(C)OC(OC2C(C)OC(O[C@H]3[C@@H](CCN)C[C@@H](C)[C@@H](O)/C=C/C=C/C[C@@H](C)OC(=O)C[C@@H](O)[C@@H]3OC)C(O)C2N(C)C)CC1(C)O (some centres undefined)
12.5 µg/mL (≈ 8.18 µM)	> 100 µg/mL	50 µg/mL (≈ 32.7 µM)	> 100 µg/mL	12.5 µg/mL (≈ 8.18 µM)	0.02 µg/mL (≈ 0.0131 µM)	CCCC(=O)OC1C(C)OC(OC2C(C)OC(O[C@@H]3[C@H](CCNCC[C@H]4C[C@@H](C)[C@@H](O)/C=C/C=C/C[C@@H](C)OC(=O)C[C@@H](O)[C@H](OC)[C@H]4OC4OC(C)C(OC5CC(C)(O)C(OC(=O)CCC)C(C)O5)C(N(C)C)C4O)C[C@H](C)[C@H](O)/C=C/C=C/C[C@H](C)OC(=O)C[C@H](O)[C@H]3OC)C(O)C2N(C)C)CC1(C)O (some centres undefined)
0.78 µg/mL (≈ 0.851 µM)	50 µg/mL (≈ 54.6 µM)	0.78 µg/mL (≈ 0.851 µM)	100 µg/mL (≈ 109 µM)	< 0.1 µg/mL	0.0004 µg/mL (≈ 0.000437 µM)	CC[C@H]1OC(=O)C[C@@H](O)[C@H](C)[C@@H](O[C@@H]2O[C@H](C)[C@@H](O[C@H]3C[C@@](C)(O)[C@@H](O)[C@H](C)O3)[C@H](N(C)C)[C@H]2O)[C@@H](CC=O)C[C@@H](C)C(=O)/C=C/C(C)=C/[C@@H]1CO[C@@H]1O[C@H](C)[C@@H](O)[C@@H](OC)[C@H]1OC [TYLOSIN]
25 µg/mL (≈ 27.3 µM)	> 100 µg/mL	50 µg/mL (≈ 54.5 µM)	> 100 µg/mL	6.25 µg/mL (≈ 6.81 µM)		CC[C@H]1OC(=O)C[C@@H](O)[C@H](C)[C@@H](OC2OC(C)C(OC3CC(C)(O)C(O)C(C)O3)C(N(C)C)C2O)[C@@H](CCN)C[C@@H](C)C(=O)/C=C/C(C)=C/C1COC1OC(C)C(O)C(OC)C1OC (some centres undefined)
0.4 µg/mL (≈ 0.483 µM)	50 µg/mL (≈ 60.4 µM)	0.4 µg/mL (≈ 0.483 µM)	50 µg/mL (≈ 60.4 µM)	< 0.1 µg/mL		CO[C@@H]1[C@@H](OC2OC(C)C(OC3CC(C)(O)C(OC(=O)CC(C)C)C(C)O3)C(N(C)C)C2O)[C@@H](CC=O)C[C@@H](C)[C@@H](O)/C=C/C=C/C[C@@H](C)OC(=O)C[C@H]1OC(C)=O (some centres undefined)
6.25 µg/mL (≈ 7.68 µM)	> 100 µg/mL	6.25 µg/mL (≈ 7.68 µM)	> 100 µg/mL	1.56 µg/mL (≈ 1.92 µM)		CC[C@H]1C[C@@H](C)[C@@H](O)/C=C/C=C/C[C@@H](C)OC(=O)C[C@@H](OC(C)=O)[C@H](OC)[C@H]1OC1OC(C)C(OC2CC(C)(O)C(OC(=O)CC(C)C)C(C)O2)C(N(C)C)C1O (some centres undefined)
